{"data": "Results gathered from unrelated publications", "MET": "Hepatocyte growth factor receptor (MET, Homo sapiens, UniProt P08581)", "MET Y1235D": "Hepatocyte growth factor receptor (MET, Homo sapiens, UniProt P08581, Y1235D)", "MET M1250T": "Hepatocyte growth factor receptor (MET, Homo sapiens, UniProt P08581, M1250T)"}
{"SMILES": "N[C@@H]1CCN(c2nccc(-c3cnn4ncccc34)n2)C1", "target": "MET", "assay": "binding", "conditions": "1 µM", "remaining binding [%]": 60}
{"SMILES": "CNC(=O)Nc1ccc2c(c1)CC[C@@]21OC(=O)N(CC(=O)N(Cc2ccc(F)cc2)[C@@H](C)C(F)(F)F)C1=O", "target": "MET Y1235D", "assay": "cell-free assay, competition with immobilised ligand", "conditions": "1 µM", "remaining binding [%]": 81}
{"SMILES": "N#Cc1ccccc1CSc1nnc2c(n1)[nH]c1ccccc12", "target": "MET", "assay": "binding, competition with immobilised ligand", "conditions": "10 µM", "remaining binding [%]": 87}
{"SMILES": "FC(F)(F)c1ccc2c(c1)nc(-c1cccnc1)n2C1CC1", "target": "MET Y1235D", "assay": "cell-free assay, competition with immobilised ligand", "conditions": "1 µM", "remaining binding [%]": 100}
{"SMILES": "C[C@@H]1CCN(c2nccc(-c3cnn4ncccc34)n2)C1", "target": "MET M1250T", "assay": "binding", "conditions": "1 µM", "remaining binding [%]": 98}
{"SMILES": "O=C(c1ccc(Nc2nccc(-c3cc4ccccc4s3)n2)cc1)N1CCC(N2CCCC2)CC1", "target": "MET", "assay": "binding, competition with immobilised ligand", "conditions": "1 µM", "remaining binding [%]": 69}
{"SMILES": "Cc1nc(N2CC[C@@H](O)C2)ncc1-c1cc(C(F)(F)F)cc2[nH]ncc12", "target": "MET", "assay": "cell-free assay, competition with immobilised ligand", "conditions": "1 µM", "remaining binding [%]": 100}
{"SMILES": "CN1CCN(c2ccc(Nc3nccc(-c4ccccc4)n3)cc2C(F)(F)F)CC1", "target": "MET Y1235D", "assay": "binding", "conditions": "10 µM", "remaining binding [%]": 21}
{"SMILES": "CN(C)C(=O)Cn1cc(-c2nc(C3(c4ccc(-c5cnc(N)nc5)cc4)CC3)no2)cn1", "target": "MET M1250T", "assay": "cell-free assay, competition with immobilised ligand", "conditions": "1 µM", "remaining binding [%]": 100}
{"SMILES": "COc1cnc(Nc2cccc(S(N)(=O)=O)c2)nc1N1CCN(c2ccccc2)CC1", "target": "MET", "assay": "binding, competition with immobilised ligand", "conditions": "1 µM", "remaining binding [%]": 100}
{"SMILES": "CC1=C(C#N)C(c2ccc3c(c2)c(NC(=O)c2ccccc2C)nn3C)C(C#N)=C(C)N1", "target": "MET", "assay": "cell-free assay, competition with immobilised ligand", "conditions": "1 µM", "remaining binding [%]": 24}
{"SMILES": "O=C(NCCCN1CCOCC1)c1ccc(Nc2nccc(-c3cc4ccccc4s3)n2)cc1", "target": "MET Y1235D", "assay": "binding, competition with immobilised ligand", "conditions": "1 µM", "remaining binding [%]": 100}
{"SMILES": "c1cnn2ncc(-c3ccnc(N4CCC45COC5)n3)c2c1", "target": "MET", "assay": "binding", "conditions": "1 µM", "remaining binding [%]": 83}
{"SMILES": "CN(C)C(=O)Cn1cc(-c2nc([C@@](C)(c3ccc(-c4cnc(N)nc4)cc3)C3CC3)no2)cn1", "target": "MET M1250T", "assay": "cell-free assay, competition with immobilised ligand", "conditions": "1 µM", "remaining binding [%]": 93}
{"SMILES": "COc1ccnn2ncc(-c3ccnc(N(C)C)n3)c12", "target": "MET", "assay": "binding", "conditions": "1 µM", "remaining binding [%]": 92}
{"SMILES": "CC1=C(C#N)[C@@H](c2ccc3[nH]nc(C)c3c2)C(C#N)=C(c2ccc(Cl)cc2)N1", "target": "MET", "assay": "cell-free assay, competition with immobilised ligand", "conditions": "1 µM", "remaining binding [%]": 17.2}
{"SMILES": "CCN1CCN(Cc2ccc(C(=O)Nc3ccc(C)c(Oc4ccc5c(c4)CC(=O)N5)c3)cc2C(F)(F)F)CC1", "target": "MET Y1235D", "assay": "binding, competition with immobilised ligand", "conditions": "1 µM", "remaining binding [%]": 100}
{"SMILES": "COc1ncc2cc3ccccc3nc2c1C#N", "target": "MET M1250T", "assay": "cell-free assay, competition with immobilised ligand", "conditions": "5 µM", "remaining binding [%]": 100}
{"SMILES": "Cc1cnn2ncc(-c3ccnc(N(C)C)n3)c2c1", "target": "MET", "assay": "binding", "conditions": "1 µM", "remaining binding [%]": 100}
{"SMILES": "O=C(Nc1c[nH]nc1C(=O)NC1CCNCC1)c1cc(F)cc(F)c1", "target": "MET M1250T", "assay": "binding, competition with immobilised ligand", "conditions": "1 µM", "remaining binding [%]": 100}
{"SMILES": "O=C(c1ccc(Nc2ncc(Cl)c(-c3cc4ccccc4s3)n2)cc1)N1CCC(N2CCCC2)CC1", "target": "MET M1250T", "assay": "binding, competition with immobilised ligand", "conditions": "1 µM", "remaining binding [%]": 31}
{"SMILES": "c1cncc(-c2cccc(Nc3nccc(NC4CCCCC4)n3)c2)c1", "target": "MET Y1235D", "assay": "binding, competition with immobilised ligand", "conditions": "10 µM", "remaining binding [%]": 73}
{"SMILES": "CN(C)c1nccc(-c2cnn3ncccc23)n1", "target": "MET Y1235D", "assay": "binding", "conditions": "1 µM", "remaining binding [%]": 90}
{"SMILES": "CCS(=O)(=O)c1cc2cc(C[C@](O)(CC(C)(C)c3ccc(F)cc3C(N)=O)C(F)(F)F)[nH]c2cn1", "target": "MET", "assay": "cell-free assay, competition with immobilised ligand", "conditions": "1 µM", "remaining binding [%]": 98}
{"SMILES": "COc1cnc(Nc2cccc(S(N)(=O)=O)c2)nc1N1CCN(c2ccccc2)C(=O)C1", "target": "MET Y1235D", "assay": "binding, competition with immobilised ligand", "conditions": "1 µM", "remaining binding [%]": 100}
{"SMILES": "Cc1cnc(Nc2ccc(C(=O)N3CCC(N4CCCC4)CC3)cc2)nc1-c1cc2ccccc2s1", "target": "MET M1250T", "assay": "binding, competition with immobilised ligand", "conditions": "1 µM", "remaining binding [%]": 31}
{"SMILES": "O=C(NCC1CCOCC1)c1n[nH]cc1NC(=O)c1c(F)cccc1F", "target": "MET Y1235D", "assay": "binding, competition with immobilised ligand", "conditions": "1 µM", "remaining binding [%]": 97}
{"SMILES": "CN(C)c1ncc(F)c(-c2cnn3ncccc23)n1", "target": "MET", "assay": "binding", "conditions": "1 µM", "remaining binding [%]": 97}
{"SMILES": "C[C@@H]1CN(c2ccc3ncc(-c4ccc5[nH]nc(C6CC6)c5c4)n3n2)C[C@H](C)O1", "target": "MET", "assay": "binding, competition with immobilised ligand", "conditions": "50 nM", "remaining binding [%]": 89}
{"SMILES": "O=C(NCCCN1CCOCC1)c1ccc(Nc2ncc(Cl)c(-c3ccc(Cl)s3)n2)cc1", "target": "MET Y1235D", "assay": "binding, competition with immobilised ligand", "conditions": "1 µM", "remaining binding [%]": 99}
{"SMILES": "Nc1ncc2c(n1)-c1c([nH]c3ccc(C#CC4CC4)cc13)CCCC2", "target": "MET Y1235D", "assay": "binding, competition with immobilised ligand", "conditions": "1 µM", "remaining binding [%]": 92}
{"SMILES": "O=C(c1ccc(Nc2ncc(Cl)c(-c3ccc(Cl)s3)n2)cc1)N1CCC(N2CCCC2)CC1", "target": "MET Y1235D", "assay": "binding, competition with immobilised ligand", "conditions": "1 µM", "remaining binding [%]": 51}
{"SMILES": "CNC(=O)[C@@H]1CC[C@@H](n2c(-c3ccc4cnccc4c3)nc3ccc(C(=O)NCc4cccc(C(N)=O)c4)cc32)C1", "target": "MET Y1235D", "assay": "binding, competition with immobilised ligand", "conditions": "1 µM", "remaining binding [%]": 92}
